These results are taken from ChEMBL document CHEMBL3870310, “Design, synthesis and evaluation of pyrazole derivatives as non-nucleoside hepatitis B virus inhibitors” (Eur J Med Chem, 2016).

Data set [1] can be described thus: Cytotoxicity against human HepG2.2.15 cells assessed as decrease in cell viability after 8 days by CCK-8 assay. In kind it is toxicity, cell-based, HepG2 2.2.15. The procedure, abridged:
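HepG2.2.15 cells (HBV-transgenic human hepatoma) cultured in triplicate for 8 days with five doses of compound; untreated cells as controls. CCK-8 reagent added 0.5 h before end of culture, absorbance read at 450 nm, percent cell death calculated; CC50 is the concentration killing 50% of cells.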
Background: Tetrazolium dyes change colour on reduction, which living cells bring about.

Data set [2] deals with Hepatitis B virus. In words: Antiviral activity against Hepatitis B virus infected in human HepG2.2.15 cells assessed as inhibition of HBsAg secretion by ELISA. In kind it is functional, cell-based. The method in brief:
(§1)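 Supernatant from HepG2.2.15 cultures aspirated and HBeAg or HBsAg measured with a diagnostic ELISA kit, absorbance read on a plate reader. Inhibition (%) = (A normal cell group − A experimental group)/[…] × 100; IC50 is the concentration giving 50% inhibition of antigen secretion. Lamivudine positive control.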
For orientation: An ELISA detects its analyte on a solid surface through an enzyme-linked reagent.

Data set [3] relates to Hepatitis B virus. The experiment in a line: Antiviral activity against Hepatitis B virus infected in human HepG2.2.15 cells assessed as inhibition of HBeAg secretion by ELISA. Format: functional, cell-based. The procedure, abridged: as §1
The nature of data set [4]: Selectivity index, ratio of CC50 for human HepG2.2.15 cells to IC50 for Hepatitis B virus infected in human HepG2.2.15 cells assessed as inhibition of HBsAg secretion. Format: functional. The procedure, abridged: (§2)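 SI = CC50 (CCK-8, HepG2.2.15, 8 days) divided by IC50 for inhibition of HBeAg or HBsAg secretion measured by ELISA in HepG2.2.15 supernatants.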
Data set [5] can be described thus: Selectivity index, ratio of CC50 for human HepG2.2.15 cells to IC50 for Hepatitis B virus infected in human HepG2.2.15 cells assessed as inhibition of HBeAg secretion. In kind it is functional. The procedure, abridged:
as §2

For data set [6], the system named is Hepatitis B virus. In words: Antiviral activity against Hepatitis B virus infected in human HepG2.2.15 cells assessed as inhibition of viral DNA replication after 8 days by real-time fluorescent PCR method. In kind it is functional, cell-based. The settings on record: HepG2.2.15, 192 h. The method in brief: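 HepG2.2.15 cells exposed to compounds […] for 8 days; 100 µL culture supernatant added to extraction buffer, boiled 10 min, centrifuged 10 min, and aliquots assayed for extracellular HBV DNA by fluorescent-probe real-time quantitative PCR kit. Lamivudine positive control.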

A short description of data set [7]: Cytotoxicity against human HepG2.2.15 cells assessed as decrease in cell viability after 8 days by CCK-8 assay.
Data set [8] deals with Hepatitis B virus. In words: Antiviral activity against Hepatitis B virus infected in human HepAD38 cells assessed as inhibition of viral DNA replication. Format: functional, cell-based.
The nature of data set [9]: Cytotoxicity against human HepAD38 cells. Format: toxicity, cell-based.
Data set [10] relates to Hepatitis B virus. In words: Antiviral activity against Hepatitis B virus. Format: functional.

By CC50 is commonly meant the concentration giving 50% cytotoxicity. The IC50 is the midpoint of a concentration-inhibition curve. With `CC(C)Cc1sc(-c2nccs2)nc1C(=O)NCc1ccc(F)cc1`, the CC50 at 192 h in data set [1] worked out at 51.5 µM. Moreover, the concentration for half-maximal inhibition (IC50) in [2] was 34.7 µM; in data set [3], 31.6 µM; in data set [6] it was 1.33 µM. Also, the figures for the “Ratio CC50/IC50” value in data set [4] and in [5] were 1.48 and 1.63, respectively. For the same compound, the IC50 at 8 days in data set [7] was determined as 50.4 µM.
For the compound `CCOC(=O)c1cn(-c2cccc([N+](=O)[O-])c2)nc1CC(C)C`, in data set [1], the CC50 at 192 h is 59.3 µM. Further, the concentration for half-maximal inhibition (IC50) was determined as 63.3 µM in [2] and 59.4 µM in [3]. The “Ratio CC50/IC50” value in data set [4] came out at 0.94.
On to `CC(C)Cc1nn(-c2cccc(F)c2)cc1C(=O)NCc1ccncc1`, for which the cytotoxic concentration (CC50) at 192 h in [1] is over 100 µM. Moreover, the results for the IC50 in [2] and in [3] were over 100 µM and 71.2 µM, respectively. For the same compound, in data set [5], the “Ratio CC50/IC50” value is on record as over 1.41.
As for `CC(C)Cc1nn(-c2nccs2)cc1C(=O)NCc1ccccc1F`, the CC50 at 192 h in data set [1] is over 100 µM. Moreover, the IC50 in data set [2] turned out to be 50.1 µM; in data set [3] it was 26 µM. In addition, the results for the “Ratio CC50/IC50” value in [4] and in data set [5] were over 2 and over 3.85, respectively.
In the case of `COc1ccccc1/C(Br)=C(/NC(=O)c1ccc([N+](=O)[O-])cc1)C(=O)N1CCCCC1`, the IC50 was 0.13 µM in [8] and over 51 µM in data set [9].
As for `CCOC(=O)c1nc(-c2cncs2)sc1CC(C)C`, the half-inhibitory concentration (IC50) in data set [6] is 1.1 µM.
On to `CC(C)Cc1nn(-c2cccc(F)c2)cc1C(=O)NNc1ccc(F)cc1`, for which the CC50 at 192 h in data set [1] came out at 45.4 µM. Moreover, the half-maximal inhibitory concentration (IC50) was 51.9 µM in data set [2] and 34 µM in data set [3]. The “Ratio CC50/IC50” value in data set [5] is reported as 1.34.
As for `CC(C)Cc1nn(-c2nccs2)cc1C(=O)NCc1ccc(C(F)(F)F)cc1`, the 50% cytotoxic concentration (CC50) at 192 h in data set [1] is over 100 µM. The concentration for half-maximal inhibition (IC50) in data set [2] and in data set [3] was over 100 µM each time.
In the case of `CC(C)Cc1nn(-c2cccc(F)c2)cc1C(=O)Nc1ccc(F)cc1`, the half-maximal cytotoxic concentration (CC50) at 192 h in [1] turned out to be 36.2 µM. The half-maximal inhibitory concentration (IC50) in data set [2] amounted to 25.9 µM; in [3] it was 24.7 µM. The “Ratio CC50/IC50” value in [4] amounted to 1.4; in data set [5] it was 1.47.
`CCOC(=O)c1cn(-c2ccc([N+](=O)[O-])cc2)nc1CC(C)C`: the CC50 at 192 h in data set [1] was over 100 µM. The concentration for half-maximal inhibition (IC50) in [2] and in data set [3] was over 100 µM in each case.
In the case of `CCOC(=O)c1cn(-c2ccc(OC)cc2)nc1CC(C)C`, in [1], the 50% cytotoxic concentration (CC50) at 192 h came out at 77.1 µM. For the same compound, the IC50 in data set [2] stood at 68.5 µM; in data set [3] it was 71.6 µM. For the same compound, the “Ratio CC50/IC50” value is recorded as 1.12 in [4] and 1.08 in [5].
Consider `CCOC(=O)c1cn(-c2ccccc2F)nc1CC(C)C`, for which the half-maximal cytotoxic concentration (CC50) at 192 h in data set [1] is over 100 µM. In addition, the half-inhibitory concentration (IC50) came to 94.8 µM in data set [2] and 82.3 µM in data set [3]. In addition, the “Ratio CC50/IC50” value in [4] is over 1.05; in [5], over 1.21.
On the same counts, the results for `CC(C)Cc1nn(-c2nccs2)cc1C(=O)NCc1ccc(F)cc1` are over 100 µM, 44.5 µM, 31.4 µM, over 2.25 and over 3.18.
With `CC(C)Cc1nn(-c2nccs2)cc1C(=O)NCc1ccc(N)cc1`, the CC50 at 192 h in data set [1] was over 100 µM. For the same compound, the 50% inhibitory concentration (IC50) in data set [2] and in data set [3] was over 100 µM each time.
`CC(C)Cc1nn(-c2nccs2)cc1C(=O)Nc1ccc(F)cc1`: the CC50 at 192 h in data set [1] came to 83.7 µM. Moreover, the IC50 in data set [2] was determined as 24.3 µM; in data set [3], 2.22 µM. Further, the “Ratio CC50/IC50” value in [4] came out at 3.44; in data set [5], 37.69.
As for `COc1ccc(CONC(=O)c2cn(-c3cccc(F)c3)nc2CC(C)C)cc1`, the CC50 at 192 h in data set [1] is 67.9 µM. Further, the concentration for half-maximal inhibition (IC50) stood at 57.6 µM in data set [2] and 44.8 µM in data set [3]. In addition, the figures for the “Ratio CC50/IC50” value in data set [4] and in data set [5] were 1.18 and 1.52, respectively.
For `CC(C)Cc1nn(-c2cccc(F)c2)cc1C(=O)NCc1ccccc1`, the half-maximal cytotoxic concentration (CC50) at 192 h in [1] was 85.9 µM. For the same compound, the IC50 is 38.6 µM in data set [2] and 38.5 µM in data set [3]. In addition, the “Ratio CC50/IC50” value in data set [4] and in data set [5] was 2.23 in each case.
Regarding `CCOC(=O)c1cn(-c2cccc(OC)c2)nc1CC(C)C`, the CC50 at 192 h in data set [1] stood at 70.5 µM. For the same compound, the figures for the concentration for half-maximal inhibition (IC50) in [2] and in data set [3] were 63.3 µM and 70.6 µM, respectively. Further, the “Ratio CC50/IC50” value in data set [4] came out at 1.11; in data set [5], 1.
Turning to `CCOC(=O)c1cn(-c2ccccc2[N+](=O)[O-])nc1CC(C)C`, the CC50 at 192 h in [1] worked out at 4.85 µM. Moreover, the half-inhibitory concentration (IC50) in [2] was 49.3 µM; in [3], under 6.25 µM. In addition, the results for the “Ratio CC50/IC50” value in data set [4] and in [5] were 0.1 and over 0.78, respectively.
For `CC(C)Cc1nn(-c2nccs2)cc1C(=O)NCc1ccc(O)cc1`, the CC50 at 192 h in [1] was over 100 µM. Besides, the concentration for half-maximal inhibition (IC50) in data set [2] is over 100 µM; in [3], 86.2 µM. Besides, the “Ratio CC50/IC50” value in [5] is given as over 1.16.
As for `COc1ccc(CNC(=O)c2cn(-c3nccs3)nc2CC(C)C)cc1`, the cytotoxic concentration (CC50) at 192 h in [1] is over 100 µM. Moreover, the values for the IC50 in [2] and in data set [3] were over 100 µM and 95.7 µM, respectively. The “Ratio CC50/IC50” value in [5] was over 1.05.
As for `CCOC(=O)c1cn(-c2ccc(F)cc2)nc1CC(C)C`, in [1], the CC50 at 192 h was over 100 µM. Moreover, the IC50 in data set [2] and in data set [3] was over 100 µM each time.
On to `CC(C)Cc1nn(-c2nccs2)cc1C(=O)NCc1cccc(F)c1`, for which, in [1], the CC50 at 192 h is over 100 µM. Moreover, the IC50 in data set [2] turned out to be 58.8 µM; in [3] it was 17.2 µM. The “Ratio CC50/IC50” value in data set [4] is given as over 1.7; in data set [5], over 5.8.
On to `CCOC(=O)c1cn(-c2nccs2)nc1CC(C)C`, for which the CC50 at 192 h in data set [1] was over 100 µM. For the same compound, the IC50 in [2] and in data set [3] was over 100 µM each time.
For the compound `CCOC(=O)c1cn(-c2ccc(C(=O)O)cc2)nc1CC(C)C`, in data set [1], the CC50 at 192 h was over 100 µM. Also, the 50% inhibitory concentration (IC50) in data set [2] and in [3] was over 100 µM throughout.
In the case of `CC(C)Cc1nn(-c2cccc(F)c2)cc1C(=O)NCC1CCN(C(=O)OC(C)(C)C)CC1`, in data set [1], the 50% cytotoxic concentration (CC50) at 192 h is over 100 µM. The IC50 in data set [2] and in [3] was over 100 µM throughout.
Turning to `CCOC(=O)c1nc(-c2cccc(F)c2)sc1CC(C)C`, in data set [10], the 50% inhibitory concentration (IC50) was under 0.05 µM.
In the case of `CC(C)Cc1nn(-c2cccc(F)c2)cc1C(=O)NCc1ccc(F)cc1`, in data set [1], the CC50 at 192 h was over 100 µM. Further, the 50% inhibitory concentration (IC50) in [2] and in data set [3] was over 100 µM in each case.
Regarding `COC(=O)c1nc(-c2cnc([C@@H](NC(=O)c3cccs3)C(C)C)s2)oc1C`, the 50% inhibitory concentration (IC50) in data set [6] came to 76.4 µM.
For `CC(C)Cc1nn(-c2nccs2)cc1C(=O)NCc1ccc(F)cc1F`, the cytotoxic concentration (CC50) at 192 h in [1] turned out to be 83.6 µM. In addition, the half-inhibitory concentration (IC50) in [2] was found to be 41.8 µM; in data set [3] it was 8.84 µM. The “Ratio CC50/IC50” value was found to be 2 in data set [4] and 9.46 in data set [5].
As for `CCOC(=O)c1cn(-c2cccc(C(=O)O)c2)nc1CC(C)C`, the CC50 at 192 h in [1] turned out to be 7.1 µM. The figures for the IC50 in [2] and in data set [3] were 41.9 µM and 47.9 µM, respectively. In addition, the “Ratio CC50/IC50” value is 0.17 in data set [4] and 0.15 in [5].
Take `Nc1ccn([C@@H]2CS[C@H](CO)O2)c(=O)n1` [LAMIVUDINE]: the CC50 at 192 h in [1] is over 100 µM. Besides, the half-maximal inhibitory concentration (IC50) in [2] and in [3] was over 100 µM each time.
